The results in this text go back to ChEMBL document CHEMBL3875141, “2,4,5-Trisubstituted thiazole derivatives as HIV-1 NNRTIs effective on both wild-type and mutant HIV-1 reverse transcriptase: Optimization of the substitution of positions 4 and 5” (Eur J Med Chem, 2016).

Data set [1] has as its system Human immunodeficiency virus 1. Nature of the data set: Ratio of IC50 for HIV-1 NL4-3 harboring RT-K103N/G190A double mutant infected in HEK293T cells co-expressing vesicular stomatitis virus glycoprotein to IC50 for wild-type HIV-1 NL4-3 infected in HEK293T cells co-expressing vesicular stomatitis virus glycoprotein. It counts as functional, HEK-293T. An outline of the steps:
(§1)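 Fold change: mean IC50 against each RT-mutant VSV-G-pseudotyped virus divided by IC50 against wild-type pseudovirus. Both values come from the same HEK293T assay: 0.2 ng p24/mL inoculum, compound added 15 min before infection, luciferase read-out at 48 h.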

The subject of data set [2] is Human immunodeficiency virus 1. Kind of data set: Antiviral activity against HIV-1 NL4-3 harboring RT-K103N/G190A double mutant infected in HEK293T cells coexpressing vesicular stomatitis virus glycoprotein pretreated with cells for 15 mins followed by viral infection measured after 48 hrs by luciferase reporter gene assay. Format: functional, cell-based. The following applies: hek-293t. The method, boiled down:
(§2)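 VSV-G-pseudotyped HIV-1 (wild-type or RT mutant) produced by co-transfection of HEK293T cells (calcium phosphate), supernatant harvested 48 h, 0.22 µm filtered, normalised by p24 ELISA to 0.2 ng p24/mL.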
On the technique in general: A reporter such as luciferase makes a cellular process visible.

Data set [3] deals with Human immunodeficiency virus 1. Kind of data set: Ratio of IC50 for HIV-1 NL4-3 harboring RT-Y188L mutant infected in HEK293T cells co-expressing vesicular stomatitis virus glycoprotein to IC50 for wild-type HIV-1 NL4-3 infected in HEK293T cells co-expressing vesicular stomatitis virus glycoprotein. Format: functional, HEK-293T. An outline of the steps:
as §1

Data set [4] has as its system Human immunodeficiency virus 1. Nature of the data set: Antiviral activity against HIV-1 NL4-3 harboring RT-K103N/V108I double mutant infected in HEK293T cells coexpressing vesicular stomatitis virus glycoprotein pretreated with cells for 15 mins followed by viral infection measured after 48 hrs by luciferase reporter gene assay. It counts as functional, cell-based. The following applies: hek-293t. An outline of the steps:
as §2

For data set [5], the system named is Human immunodeficiency virus 1. Nature of the data set: Ratio of IC50 for HIV-1 NL4-3 harboring RT-K103N mutant infected in HEK293T cells co-expressing vesicular stomatitis virus glycoprotein to IC50 for wild-type HIV-1 NL4-3 infected in HEK293T cells co-expressing vesicular stomatitis virus glycoprotein. Format: functional, HEK-293T.
Data set [6] deals with Human immunodeficiency virus 1. Nature of the data set: Ratio of IC50 for HIV-1 NL4-3 harboring RT-L100I/K103N double mutant infected in HEK293T cells co-expressing vesicular stomatitis virus glycoprotein to IC50 for wild-type HIV-1 NL4-3 infected in HEK293T cells co-expressing vesicular stomatitis virus glycoprotein. Format: functional, HEK-293T. An outline of the steps: as §1

Data set [7] concerns Human immunodeficiency virus 1. Nature of the data set: Ratio of IC50 for HIV-1 NL4-3 harboring RT-Y181C mutant infected in HEK293T cells co-expressing vesicular stomatitis virus glycoprotein to IC50 for wild-type HIV-1 NL4-3 infected in HEK293T cells co-expressing vesicular stomatitis virus glycoprotein. It counts as functional, HEK-293T. The method, boiled down: as §1
Data set [8] has as its system Human immunodeficiency virus 1. Kind of data set: Antiviral activity against HIV-1 NL4-3 harboring RT-L100I/K103N double mutant infected in HEK293T cells coexpressing vesicular stomatitis virus glycoprotein pretreated with cells for 15 mins followed by viral infection measured after 48 hrs by luciferase reporter gene assay. Format: functional, cell-based. The following applies: hek-293t. The method, boiled down:
as §2

Data set [9] has as its system Human immunodeficiency virus 1. Kind of data set: Ratio of IC50 for HIV-1 NL4-3 harboring RT-K103N/Y188L double mutant infected in HEK293T cells co-expressing vesicular stomatitis virus glycoprotein to IC50 for wild-type HIV-1 NL4-3 infected in HEK293T cells co-expressing vesicular stomatitis virus glycoprotein. It counts as functional, HEK-293T. An outline of the steps: as §1

For data set [10], the system named is Human immunodeficiency virus 1. Kind of data set: Ratio of IC50 for HIV-1 NL4-3 harboring RT-K103N/Y181C double mutant infected in HEK293T cells co-expressing vesicular stomatitis virus glycoprotein to IC50 for wild-type HIV-1 NL4-3 infected in HEK293T cells co-expressing vesicular stomatitis virus glycoprotein. Format: functional, HEK-293T. An outline of the steps: as §1

Data set [11] has as its system Human immunodeficiency virus 1. Kind of data set: Antiviral activity against HIV-1 NL4-3 harboring RT-K103N/Y181C double mutant infected in HEK293T cells coexpressing vesicular stomatitis virus glycoprotein pretreated with cells for 15 mins followed by viral infection measured after 48 hrs by luciferase reporter gene assay. Format: functional, cell-based. The following applies: hek-293t. An outline of the steps: as §2

In data set [12] the test system is Human immunodeficiency virus 1. Kind of data set: Antiviral activity against HIV-1 NL4-3 harboring RT-K103N/P225H double mutant infected in HEK293T cells coexpressing vesicular stomatitis virus glycoprotein pretreated with cells for 15 mins followed by viral infection measured after 48 hrs by luciferase reporter gene assay. Format: functional, cell-based. The settings on record: hek-293t. The method, boiled down:
as §2

Data set [13] has as its system Human immunodeficiency virus 1. Kind of data set: Antiviral activity against HIV-1 NL4-3 harboring RT-Y181C mutant infected in HEK293T cells coexpressing vesicular stomatitis virus glycoprotein pretreated with cells for 15 mins followed by viral infection measured after 48 hrs by luciferase reporter gene assay. It counts as functional, cell-based. The following applies: hek-293t. An outline of the steps:
as §2

Data set [14] concerns Human immunodeficiency virus 1. Nature of the data set: Antiviral activity against HIV-1 NL4-3 harboring RT-Y188L mutant infected in HEK293T cells coexpressing vesicular stomatitis virus glycoprotein pretreated with cells for 15 mins followed by viral infection measured after 48 hrs by luciferase reporter gene assay. Format: functional, cell-based. The following applies: hek-293t. The method, boiled down: as §2

The nature of data set [15]: Cytotoxicity against HEK293T cells at 10 uM after 48 hrs by cell proliferation assay. Format: toxicity, cell-based. The settings on record: human, hek-293t. An outline of the steps: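 HEK 293T cells seeded at 1×10^4 cells/well, treated next day with serially diluted compounds and cultured 48 h; viability read with a cell proliferation assay kit per manufacturer's instructions. Footnote reports testing at a final concentration of 10 μM.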

Data set [16] concerns Human immunodeficiency virus 1. Nature of the data set: Ratio of IC50 for HIV-1 NL4-3 harboring RT-K103N/P225H double mutant infected in HEK293T cells co-expressing vesicular stomatitis virus glycoprotein to IC50 for wild-type HIV-1 NL4-3 infected in HEK293T cells co-expressing vesicular stomatitis virus glycoprotein. Format: functional, HEK-293T. The method, boiled down:
as §1

Data set [17] has as its system Human immunodeficiency virus 1. Nature of the data set: Ratio of IC50 for HIV-1 NL4-3 harboring RT-K103N/V108I double mutant infected in HEK293T cells co-expressing vesicular stomatitis virus glycoprotein to IC50 for wild-type HIV-1 NL4-3 infected in HEK293T cells co-expressing vesicular stomatitis virus glycoprotein. Format: functional, HEK-293T. An outline of the steps: as §1

Data set [18] concerns Human immunodeficiency virus 1. Kind of data set: Antiviral activity against HIV-1 NL4-3 harboring RT-K103N/Y188L double mutant infected in HEK293T cells coexpressing vesicular stomatitis virus glycoprotein pretreated with cells for 15 mins followed by viral infection measured after 48 hrs by luciferase reporter gene assay. Format: functional, cell-based. The settings on record: hek-293t. The method, boiled down: as §2

The test system of data set [19] is Human immunodeficiency virus 1. Kind of data set: Antiviral activity against HIV-1 NL4-3 harboring RT-K103N mutant infected in HEK293T cells coexpressing vesicular stomatitis virus glycoprotein pretreated with cells for 15 mins followed by viral infection measured after 48 hrs by luciferase reporter gene assay. It counts as functional, cell-based. The settings on record: hek-293t. An outline of the steps: as §2

Data set [20] has as its system Human immunodeficiency virus 1. Nature of the data set: Antiviral activity against wild-type HIV-1 NL4-3 harboring vesicular stomatitis virus glycoprotein infected in HEK293T cells pretreated with cells for 15 mins followed by viral infection measured after 48 hrs by luciferase reporter gene assay. It counts as functional, cell-based. The settings on record: Human immunodeficiency virus 1, NL4-3, HEK-293T. An outline of the steps:
as §2

On to `COc1ccccc1Cc1sc(NCc2ccc3c(c2)CCO3)nc1-c1ccccc1`, for which the “Ratio IC50” value in data set [1] is given as 8.1; in [3] it was above 223.7; in data set [5], 12.2; in data set [6], 73.8; in data set [7], 8.8; in [9], above 223.7. Further, the “Ratio IC50” value stood at 132.8 in data set [10], 69.2 in [16] and 21.3 in data set [17]. In addition, the IC50 – broadly, the concentration at which inhibition is half-maximal – was 0.58 µM in data set [2]; 1.53 µM in data set [4]; 5.31 µM in [8]; 9.56 µM in data set [11]; 4.98 µM in [12]; 0.512 µM in data set [13]. In addition, the IC50 in data set [14] was above 10 µM; in data set [18], above 10 µM; in data set [19], 0.88 µM; in [20], 0.072 µM. Also, the Activity entry in data set [15] is recorded as “Non-Toxic”.
In the case of `Fc1cc(F)cc(Cc2sc(NCc3ccc4c(c3)CCO4)nc2-c2ccccc2)c1`, the “Ratio IC50” value in [1] was 53.8; in [3], above 268.8; in [5], 37.9; in [6], 31.5; in [7] it was 149.5; in data set [9] it was above 268.8. Further, the “Ratio IC50” value in data set [10] is above 268.8; in data set [16], 135.2; in data set [17] it was 279.6. Also, the IC50 was 2 µM in [2]; 10.4 µM in data set [4]; 1.17 µM in [8]; above 10 µM in data set [11]; 5.03 µM in [12]; 5.56 µM in data set [13]. Further, the IC50 was above 10 µM in [14], above 10 µM in [18], 1.41 µM in data set [19] and 0.037 to 0.0372 µM in data set [20]. Also, the Activity entry in [15] was “Non-Toxic”.
